ChEMBL document CHEMBL3244193, “Design of species- or isozyme-specific enzyme inhibitors. 3. Species and isozymic differences between mammalian and bacterial adenylate kinases in substituent tolerance in an enzyme-substrate complex” (J Med Chem, 1979)

Experiments:
[1] = substrate: Nc1ncnc2c1ncn2[C@@H]1O[C@H](COP(=O)(O)OP(=O)(O)OP(=O)(O)O)[C@@H](O)[C@H]1O; conditions: Rattus norvegicus; Sprague-Dawley
[2] = substrate: CCCSc1nc2c(N)ncnc2n1[C@@H]1O[C@H](COP(=O)(O)OP(=O)(O)OP(=O)(O)O)[C@@H](O)[C@H]1O; assay: (§1) Activity of Sprague-Dawley rat muscle adenylate kinase by Lineweaver-Burk plot analysis relative to ATP
Method in brief: (§2)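 Substrate kinetics in a pyruvate kinase/lactate dehydrogenase-coupled assay: 0.1 M Tris-HCl pH 7.6, 2 mM MgSO4, 0.12 M KCl, 0.3 mM PEP, 0.38 mM NADH, 0.25 mM AMP. A340 change over 5 min at 23 °C. Derivatives screened first at ca. 0.8 mM. Five or more substrate levels; KM and Vmax (relative to ATP) taken from linear Lineweaver-Burk plots.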

[3] = substrate: Nc1ncnc2c1ncn2[C@@H]1O[C@H](COP(=O)(O)OP(=O)(O)OP(=O)(O)O)[C@@H](O)[C@H]1O; assay: as §1
Method in brief: as §2

[4] = substrate: CSc1nc2c(N)ncnc2n1[C@@H]1O[C@H](COP(=O)(O)OP(=O)(O)OP(=O)(O)O)[C@@H](O)[C@H]1O; assay: as §1
Method in brief: as §2

[5] = substrate: O=C(CI)NCCCCCNc1ncnc2c1ncn2[C@@H]1O[C@H](COP(=O)(O)OP(=O)(O)OP(=O)(O)O)[C@@H](O)[C@H]1O; assay: as §1
Method in brief: as §2

[6] = substrate: CCSc1nc2c(N)ncnc2n1[C@@H]1O[C@H](COP(=O)(O)OP(=O)(O)OP(=O)(O)O)[C@@H](O)[C@H]1O; assay: (§3) Activity of Sprague-Dawley rat liver adenylate kinase 3 by Lineweaver-Burk plot analysis relative to ATP
Method in brief: as §2

[7] = substrate: CCCSc1nc2c(N)ncnc2n1[C@@H]1O[C@H](COP(=O)(O)OP(=O)(O)OP(=O)(O)O)[C@@H](O)[C@H]1O; assay: as §3
Method in brief: as §2

[8] = substrate: Nc1ncnc2c1nc(SCCO)n2[C@@H]1O[C@H](COP(=O)(O)OP(=O)(O)OP(=O)(O)O)[C@@H](O)[C@H]1O; assay: as §3
Method in brief: as §2

[9] = substrate: Nc1ncnc2c1ncn2[C@@H]1O[C@H](COP(=O)(O)OP(=O)(O)OP(=O)(O)O)[C@@H](O)[C@H]1O; assay: as §3
Method in brief: as §2

[10] = substrate: CSc1nc2c(N)ncnc2n1[C@@H]1O[C@H](COP(=O)(O)OP(=O)(O)OP(=O)(O)O)[C@@H](O)[C@H]1O; assay: as §3
Method in brief: as §2

[11] = substrate: O=C(CI)NCCCCCNc1ncnc2c1ncn2[C@@H]1O[C@H](COP(=O)(O)OP(=O)(O)OP(=O)(O)O)[C@@H](O)[C@H]1O; assay: as §3
Method in brief: as §2

[12] = substrate: CCSc1nc2c(N)ncnc2n1[C@@H]1O[C@H](COP(=O)(O)OP(=O)(O)OP(=O)(O)O)[C@@H](O)[C@H]1O; assay: (§4) Activity of Sprague-Dawley rat liver adenylate kinase 3 by Lineweaver-Burk plot analysis
Method in brief: as §2

[13] = substrate: CCCSc1nc2c(N)ncnc2n1[C@@H]1O[C@H](COP(=O)(O)OP(=O)(O)OP(=O)(O)O)[C@@H](O)[C@H]1O; assay: as §4
Method in brief: as §2

[14] = substrate: Nc1ncnc2c1nc(SCCO)n2[C@@H]1O[C@H](COP(=O)(O)OP(=O)(O)OP(=O)(O)O)[C@@H](O)[C@H]1O; assay: as §4
Method in brief: as §2

[15] = substrate: Nc1ncnc2c1ncn2[C@@H]1O[C@H](COP(=O)(O)OP(=O)(O)OP(=O)(O)O)[C@@H](O)[C@H]1O; assay: as §4
Method in brief: as §2

[16] = substrate: CSc1nc2c(N)ncnc2n1[C@@H]1O[C@H](COP(=O)(O)OP(=O)(O)OP(=O)(O)O)[C@@H](O)[C@H]1O; assay: as §4
Method in brief: as §2

[17] = substrate: O=C(CI)NCCCCCNc1ncnc2c1ncn2[C@@H]1O[C@H](COP(=O)(O)OP(=O)(O)OP(=O)(O)O)[C@@H](O)[C@H]1O; assay: as §4
Method in brief: as §2

B1: Adenylate kinase isoenzyme 1 (Rattus norvegicus), P39069 (protein)
chain: MEDKLKKAKIIFVVGGPGSGKGTQCEKIVQKYGYTHLSTGDLLRAEVSSGSSRGKMLSSIMEKGELVPLETVLDMLRDAMLAKVDSSNGFLIDGYPREVKQGEEFERKIAQPTLLLYVDAGPETMTQRLLKRGETSGRVDDNEETIKKRLETYYKATEPVISFYDKRGIVRKVNAEGSVDTVFSQVCTYLDSLK
**Q.** What does the source list for B1?
**A.** Km [1]: 650 µM; Vmax [2]: 0%; Vmax [3]: 100%; Vmax [4]: 0%; Vmax [5]: 0%

B2: GTP:AMP phosphotransferase AK3, mitochondrial (Rattus norvegicus), P29411 (protein)
chain: MGASGRLLRAVIMGAPGSGKGTGSSRITKHFELKHLSSGDLLRQNMLQGTEIAVLAKSFIDQGKLIPDDDMTRLALHELKNLTQCSWLLDGFPRTLPQAEALDRVYQIDTVINLNVPFEVIKLRLTARWIHPASGRVYNIEFNPPKTVGIDDLTGEPLIQREDDKPETVIKRLKAYEAQTEPVLQYYQKKGVLETFSGTETNKIRPHVYSFLQMKVPETIQKASVTP
**Q.** For B2, which Vmax [6] is on record?
**A.** Its Vmax is 11.4%.

**Q.** And the Vmax [7]?
**A.** Its Vmax is 10.4%.

**Q.** And the Vmax [8]?
**A.** Its Vmax is 12.5%.

**Q.** And the Vmax [9]?
**A.** Its Vmax is 100%.

**Q.** What about the Vmax [10] of the same protein?
**A.** The Vmax was 8.3%.

**Q.** What about the Vmax [11] of the same protein?
**A.** Its Vmax is 8.9%.

**Q.** And the Km [12]?
**A.** Its Km is 70 µM.

**Q.** And the Km [13]?
**A.** The Km was 40 µM.

**Q.** What about the Km [14] of the same protein?
**A.** The Km was 120 µM.

**Q.** And the Km [15]?
**A.** Its Km is 90 µM.

**Q.** And the Km [16]?
**A.** The Km was 150 µM.

**Q.** And the Km [17]?
**A.** Its Km is 400 µM.
